{"data": "Measured values collected from several papers", "Nuclear receptor subfamily 4 group A member 2": "Nuclear receptor subfamily 4 group A member 2 (Homo sapiens, UniProt P43354)", "P2RY14": "P2Y purinoceptor 14 (P2RY14, Homo sapiens, UniProt Q15391)", "ADRA1B": "Alpha-1B adrenergic receptor (ADRA1B, Homo sapiens, UniProt P35368)", "note": "Protocols differ between the studies behind these lines."}
{"SMILES": "CCCCCCCCC(=O)c1cc(O)c(O)c(O)c1", "target": "Nuclear receptor subfamily 4 group A member 2", "assay": "binding, ITC", "measurement": "Kd", "value": "3400 nM"}
{"SMILES": "O=C(O)c1cc(-c2ccc([C@H]3C[C@H]4C[C@@H]3CN4)cc2)c2ccc(-c3ccc(C(F)(F)F)cc3)cc2c1", "target": "P2RY14", "assay": "ligand displacement, flow cytometry", "measurement": "Ki", "value": "1.81 nM"}
{"SMILES": "CCN(CC)Cc1cc(Nc2ccnc3cc(Cl)ccc23)ccc1O", "target": "Nuclear receptor subfamily 4 group A member 2", "assay": "binding, ITC", "measurement": "Kd", "value": "2700 nM"}
{"SMILES": "Cc1cc(Oc2ncccc2CN2CCN(c3ccccc3[N+](=O)[O-])CC2)ccc1-c1c(C)c(=O)[nH]c(=O)n1C", "target": "ADRA1B", "assay": "ligand displacement, radioligand", "measurement": "Ki", "value": "2920 nM"}
{"SMILES": "Cc1onc(-c2ccccc2)c1-c1ccc(S(N)(=O)=O)cc1", "target": "Nuclear receptor subfamily 4 group A member 2", "assay": "binding, ITC", "measurement": "Kd", "value": "1200 nM"}
{"SMILES": "Cc1cc(Oc2ncccc2CN2CCN(c3ccc(Cl)cc3)CC2)ccc1-c1c(C)c(=O)[nH]c(=O)n1C", "target": "ADRA1B", "assay": "ligand displacement, radioligand", "measurement": "Ki", "value": "2590 nM"}
{"SMILES": "O=C(O)c1cc(-c2ccc(-n3cc(CCOP(=O)(O)O)nn3)cc2)c2ccc(-c3ccc(C(F)(F)F)cc3)cc2c1", "target": "P2RY14", "assay": "ligand displacement in cells, flow cytometry", "measurement": "Ki", "value": "779 nM"}
{"SMILES": "CCCCCCCCCCCCCCCC(=O)OC[C@H](COP(=O)(O)O[C@H]1[C@H](O)[C@@H](OP(=O)(O)O)[C@H](OP(=O)(O)O)[C@@H](OP(=O)(O)O)[C@H]1O)OC(=O)CCCCCCCCCCCCCCC", "target": "Heat shock protein beta-1 (HSPB1, Homo sapiens, UniProt P04792)", "assay": "binding, MST", "measurement": "Kd", "value": "188 nM"}
{"SMILES": "O=C(O)c1cc(-c2ccc(-n3nncc3CCOP(=O)(O)O)cc2)c2ccc(-c3ccc(C(F)(F)F)cc3)cc2c1", "target": "P2RY14", "assay": "ligand displacement in cells, flow cytometry", "measurement": "Ki", "value": "91.3 nM"}
{"SMILES": "COC(=O)c1cn(C)c2ccc(-c3cccnc3)cc12", "target": "Nuclear receptor subfamily 4 group A member 2", "assay": "binding, ITC", "measurement": "Kd", "value": "400 nM"}
{"SMILES": "Cc1cc(Oc2ncccc2CN2CCN(c3cccc(F)c3)CC2)ccc1-c1c(C)c(=O)[nH]c(=O)n1C", "target": "ADRA1B", "assay": "ligand displacement, radioligand", "measurement": "Ki", "value": "3020 nM"}
{"SMILES": "O=C(O)c1cc(-c2ccc(-c3c[nH]nn3)cc2)c2ccc(-c3ccc(C(F)(F)F)cc3)cc2c1", "target": "P2RY14", "assay": "ligand displacement in cells, flow cytometry", "measurement": "Ki", "value": "2.15 nM"}
{"SMILES": "Cc1cc(Oc2ncccc2CN2CCN(c3cccc(Cl)c3)CC2)ccc1-c1c(C)c(=O)[nH]c(=O)n1C", "target": "ADRA1B", "assay": "ligand displacement, radioligand", "measurement": "Ki", "value": "646 nM"}
{"SMILES": "O=C(O)c1cc(-c2ccc(-n3cc(CCO)nn3)cc2)c2ccc(-c3ccc(C(F)(F)F)cc3)cc2c1", "target": "P2RY14", "assay": "ligand displacement in cells, flow cytometry", "measurement": "Ki", "value": "89 nM"}
{"SMILES": "O=c1c(O[C@@H]2O[C@H](CO)[C@H](O)[C@H](O)[C@H]2O)c(-c2ccc(O)c(O)c2)oc2cc(O)cc(O)c12", "target": "Sortase B (srtB, Staphylococcus aureus, UniProt Q2FZE3)", "assay": "binding, SPR", "measurement": "Kd", "value": "198000 nM"}
